Assay [1] deals with HL-60 (Homo sapiens). In words: Cytotoxicity against human HL-60 cells.
Assay [2] relates to Plasmodium falciparum. In words: Antimalarial activity against Plasmodium falciparum 3D7 by Giemsa staining. It counts as functional, organism-based. In outline:
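P. falciparum 3D7 clone grown in human erythrocyte culture (Trager–Jensen) in 24-well plates. Compounds dissolved in DMSO (final <0.5%) and diluted in RPMI 1640 with 10% human plasma, 25 mM HEPES and 25 mM NaHCO₃ to final 10, 1, 0.1, 0.01, 0.001 µg/mL. Growth read from MeOH-fixed, Giemsa-stained smears; IC50 = 50% growth inhibition versus untreated control.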

The record followed here is ChEMBL document CHEMBL1154278, “Cassiarins C-E, antiplasmodial alkaloids from the flowers of Cassia siamea” (J Nat Prod, 2009).

As a reminder, the IC50 is the midpoint of a concentration-inhibition curve. Low values mean inhibition by little substance, high ones a need for much substance. As for `Cc1cc2cc(O)cc3c2c(n1)CC(C)O3` (configuration not stated) [CASSIARIN C], the IC50 was > 100 µM in assay [1] and 24.2 µM in assay [2].
For `Cc1cc2c3c(cc(=O)cc-3o1)CC(C)O2` (configuration not stated), in that order: > 100 µM and 2.3 µM.
`CC(=O)Cc1cc(O)cc2oc(CC3(C)Cc4nc(C)cc5cc(O)cc(c45)O3)cc(=O)c12` (configuration not stated) [CASSIARIN D]: the results for the IC50 in assay [1] and in assay [2] were > 100 µM and 3.6 µM, respectively.
The like results for `CC(=O)Cc1cc(O)cc2oc(C)cc(=O)c12` were, in that order, > 100 µM and 8.6 µM.
For the compound `Cc1cc2cc(=O)cc3oc(C)cc(o1)c23` [ANHYDROBARAKOL], the IC50 is > 100 µM in assay [1] and 4.7 µM in assay [2].
In the case of `Cc1cc2cc(O)cc3c2c(n1)C=C(CC1(C)Cc2nc(C)cc4cc(O)cc(c24)O1)O3` (configuration not stated) [CASSIARIN E], the IC50 in assay [1] was > 100 µM; in assay [2] it was 7.3 µM.
